Results on two compounds are retold here after ChEMBL document CHEMBL5661984, “Allosteric ligands for the pharmacologically dark receptors GPR68 and GPR65” (Nature, 2015).

Activity calls are given as the source filed them. The calls are words filed in the database; no cut-off is given here.

For test [1], the target named is T1, G-protein coupled receptor 65 (Homo sapiens, UniProt Q8IYL9). The test can be described thus: Antagonist activity against GPR65 (unknown origin) transfected in human HEK293T cells incubated for 15 mins in presence of BTB09089 by luminescence counter analysis. The format is functional, cell-based. To be noted: filed as antagonist. The method, boiled down:
(§1)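 GloSensor split-luciferase cAMP assay. HEK293-T cells transiently co-transfected with GPR65 (wild type or the D153A, R187L, F242A or Y272A mutant) and GloSensor 7A reporter. Cells plated in DMEM with 1% dialyzed FBS for at least 6 h, then loaded with luciferin (4 mM, in drug buffer pH 8.4) for 90 min at 37°C. Compounds added at set pH in HBSS with 10 mM HEPES/10 mM MES, with TAPS for higher pH. Luminescence read after about 20 min at room temperature. Data normalized to buffer basal and fitted to a 4-parameter logistic.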

Test [2] addresses T1, G-protein coupled receptor 65. Put plainly: Antagonist activity against GPR65 (unknown origin) transfected in human HEK293T cells incubated for 15 mins by luminescence counter analysis. It counts as functional, cell-based. The essentials:
as §1

Test [3] is described as follows: Antagonist activity against GPR65 D153A mutant (unknown origin) transfected in human HEK293T cells incubated for 15 mins by luminescence counter analysis relative to control. The conditions noted are these: HEK-293T, 0.25 h, condition central nervous system disease. The method, boiled down: as §1
For test [4], the target named is T1, G-protein coupled receptor 65. Put plainly: Antagonist activity against GPR65 (unknown origin) transfected in human HEK293T cells incubated for 15 mins by luminescence counter analysis relative to control. It counts as functional, cell-based. The method, boiled down:
as §1

The nature of test [5]: Antagonist activity against GPR65 D153A mutant (unknown origin) transfected in human HEK293T cells incubated for 15 mins by luminescence counter analysis. The format is cell-based. The conditions noted are these: HEK-293T, 0.25 h. The essentials:
as §1

For test [6], the system named is HEK293T. The test can be described thus: Antagonist activity against GPR65 F242A mutant (unknown origin) transfected in human HEK293T cells incubated for 15 mins by luminescence counter analysis. The format is cell-based. The conditions noted are these: filed as antagonist. The essentials: as §1
The test system of test [7] is HEK293T. Put plainly: Antagonist activity against GPR65 Y272A mutant (unknown origin) transfected in human HEK293T cells incubated for 15 mins by luminescence counter analysis. It counts as cell-based. To be noted: filed as antagonist. The essentials:
as §1

The subject of test [8] is HEK293T. Put plainly: Antagonist activity against GPR65 R187L mutant (unknown origin) transfected in human HEK293T cells incubated for 15 mins by luminescence counter analysis. The format is cell-based. The conditions noted are these: filed as antagonist. The method, boiled down: as §1
Test [9] has as its target T1, G-protein coupled receptor 65. The test can be described thus: Agonist activity against GPR65 (unknown origin) transfected in human HEK293T cells incubated for 15 mins by luminescence counter analysis. It counts as functional, cell-based. To be noted: filed as agonist. The essentials:
as §1

T1 sequence (Q8IYL9 whole entry): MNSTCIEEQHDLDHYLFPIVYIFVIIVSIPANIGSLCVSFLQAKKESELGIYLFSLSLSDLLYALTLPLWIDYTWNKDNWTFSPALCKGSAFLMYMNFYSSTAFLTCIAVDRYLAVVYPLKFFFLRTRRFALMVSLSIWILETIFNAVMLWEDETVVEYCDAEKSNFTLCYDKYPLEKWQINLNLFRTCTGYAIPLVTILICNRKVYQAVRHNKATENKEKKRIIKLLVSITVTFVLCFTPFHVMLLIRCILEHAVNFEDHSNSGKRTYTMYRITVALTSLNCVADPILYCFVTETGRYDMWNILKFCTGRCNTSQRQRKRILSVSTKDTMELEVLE

For the compound `Cc1nc(-c2ncccn2)sc1C(=O)O[C@@H](c1ccccc1)c1ccncc1`, the outcome in [1] and in [2] (filed as antagonist) was Active.

By Emax is commonly meant the greatest response seen or fitted, relative to the assay's reference. By EC50 is commonly meant the concentration that produces a half-maximal response. Low values mean an effect from little substance, high ones a need for much substance. For `CN1N=C(SCc2ccc(Cl)cc2Cl)Sc2c1cnn(C)c2=O`, the Emax in test [3] is 8.1%; in [4], 7.6%. Further, the EC50 in test [2] is 7.76 µM; in test [5], 1.29 µM. For the same compound, the result (with HEK293T [6]; in the test on HEK293T [7]; with HEK293T [8]; in test [9]) was Active.
